Experimental data taken from the array DNA melting data of Ke et al. (doi:10.1101/2024.01.08.574731).

Columns and labels:
[1] = folding enthalpy; higher = less favourable; fluorescence melt of hairpins on a sequencing array, two-state fit; details: sodium 0.088 M
How it was run: (§1)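 Library hairpins on a sequenced MiSeq flow cell carried annealed Cy3 and quencher oligos, and their Cy3 fluorescence was imaged in 50 mM Na-HEPES pH 8.0 with 25 mM NaCl, in 2.5 °C steps up to 60 °C. Signals were normalised to Cy3 before quenching and to control constructs. Melting temperature and folding enthalpy were obtained from bootstrapped two-state fits, combined by inverse-variance weighting across four replicates, and the fitted temperatures were then raised by 9.35 °C to match UV melts.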

[2] = melting temperature; fluorescence melt of hairpins on a sequencing array, two-state fit, raised by 9.35 °C to match UV melts; details: sodium 0.088 M
How it was run: as §1

Sequence	folding enthalpy [1]	Tm [2]
GGTTACGAAAGTACCACC ((((((....)))..)))	-14.4 kcal/mol	36.6 °C
GGTTACGAAAGTACGACC ((((((....)))..)))	-14.9 kcal/mol	31.4 °C
GGTTACGAAAGTAGACC ((((((....))).)))	-25.3 kcal/mol	41.4 °C
GGTTACGAAAGTATACC ((((((....))).)))	-23.8 kcal/mol	43.1 °C
GGTTACGGAAACGCAACC ((((.((....)).))))	-32.7 kcal/mol	46.6 °C
GGTTAGCGAAAGCTACC (((.(((....))))))	-17.2 kcal/mol	53.3 °C
GGTTAGCGAAAGCTGACC (((.(((....))).)))	-36.4 kcal/mol	58.4 °C
GGTTATCCGAAAGGAACC (((..(((....))))))	-15.2 kcal/mol	30.2 °C
GGTTATGCGAAAGCAACC (((..(((....))))))	-15.1 kcal/mol	38.3 °C
GGTTATGGAAACATGACC (((.(((....))).)))	-33.2 kcal/mol	45.4 °C
GGTTCACGAAAGTGACC (((.(((....))))))	-15.5 kcal/mol	59 °C
GGTTCCGAAAGGAACACC ((((((....)))..)))	-8.81 kcal/mol	51.9 °C
GGTTCCGAAAGGACACC ((((((....))).)))	-24.5 kcal/mol	48 °C
GGTTCCGAAAGGATGACC ((((((....)))..)))	-18.5 kcal/mol	38.2 °C
GGTTCGAAAGAACC (((((....)))))	-28.2 kcal/mol	64.8 °C
GGTTCGCGAAAGCGCACC (((.(((....))).)))	-29.5 kcal/mol	55.4 °C
GGTTCTCGAAAGAGACC (((.(((....))))))	-20.9 kcal/mol	49.7 °C
GGTTCTCGAAAGAGCACC (((.(((....))).)))	-31.1 kcal/mol	45.9 °C
GGTTGACGAAAGTCACC (((.(((....))))))	-19.8 kcal/mol	53.5 °C
GGTTGACGAAAGTCGACC (((.(((....))).)))	-46.8 kcal/mol	63 °C
GGTTGAGGAAACTCAATC (.(((((....))))).)	-28.3 kcal/mol	43.4 °C
GGTTGTGCGAAAGCAACC (((..(((....))))))	-19.1 kcal/mol	42.8 °C
GGTTGTGGAAACACAACC (((((((....)))))))	-42 kcal/mol	66.3 °C

Sequence	folding enthalpy [1]	Tm [2]
GGTTGTGGAAACACAATC (.(((((....))))).)	-29.7 kcal/mol	47.9 °C
GGTTGTGGAAACGCAATC (.(((.(....).))).)	-20.6 kcal/mol	35.7 °C
GGTTTAACGAAAGTTACC (((..(((....))))))	-14.6 kcal/mol	29.6 °C
GGTTTAGCGAAAGCTACC (((..(((....))))))	-12.1 kcal/mol	32 °C
GGTTTAGGAAACCAAACC (((((.(....).)))))	-22.9 kcal/mol	37 °C
GGTTTCACGAAAGTGACC (((..(((....))))))	-12.3 kcal/mol	29.2 °C
GGTTTCCGAAAGGAGACC (((.(((....))).)))	-51 kcal/mol	54.4 °C
GGTTTCGAAAGAAACACC ((((((....)))..)))	-11.3 kcal/mol	45.7 °C
GGTTTCGAAAGAAAGACC ((((((....)))..)))	-14.4 kcal/mol	30.1 °C
GGTTTCGAAAGAACAACC ((((((....)))..)))	-13 kcal/mol	30.4 °C
GGTTTCGCGAAAGCGACC (((..(((....))))))	-8.08 kcal/mol	32.1 °C
GGTTTCGGAAACGAGATC (.(.(((....))).).)	-11.6 kcal/mol	27.7 °C
GGTTTCGGAAACGGAATC (.((.((....)).)).)	-20.8 kcal/mol	33.4 °C
GGTTTCTCGAAAGAGACC (((..(((....))))))	-18.8 kcal/mol	32.6 °C
GGTTTGGGAAACTAAACC (((((.(....).)))))	-33 kcal/mol	44.7 °C
GGTTTGTCGAAAGACACC (((..(((....))))))	-10.9 kcal/mol	31.2 °C
GGTTTTCCGAAAGGAACC (((..(((....))))))	-12.1 kcal/mol	31.1 °C
GGTTTTGGAAACGAAATC (.(((.(....).))).)	-12.1 kcal/mol	25.2 °C
GTAAAAGGAAACTTTTAC (((((((....)))))))	-37.1 kcal/mol	46.4 °C
GTAAACCCGAAAGGGTAC (((..(((....))))))	-10.1 kcal/mol	32.8 °C
GTAAACCGAAAGGTCTAC (((.(((....))).)))	-19.2 kcal/mol	35.6 °C
GTAAACGAAAGTTGCTAC ((((((....)))..)))	-9.49 kcal/mol	29 °C
GTAAACGCGAAAGCGTAC (((..(((....))))))	-8.26 kcal/mol	35 °C

Sequence	folding enthalpy [1]	Tm [2]
GTAAAGACGAAAGTCTAC (((..(((....))))))	-11.6 kcal/mol	29.8 °C
GTAAAGGGAAACCCTTAC ((((.((....)).))))	-22.2 kcal/mol	32.8 °C
GTAAAGGGAAACCTTTGC (.(((((....))))).)	-28.4 kcal/mol	37.5 °C
GTAAAGTCGAAAGACTAC (((..(((....))))))	-11.7 kcal/mol	31.9 °C
GTAAATCGAAAGATGTAC (((.(((....))).)))	-23.1 kcal/mol	34.4 °C
GTAAATCGAAAGATTAC (((.(((....))))))	-14 kcal/mol	33.9 °C
GTAAATGAAAATTTAC ((((((....))))))	-26.1 kcal/mol	37.2 °C
GTAAATGCGAAAGCATAC (((..(((....))))))	-10.9 kcal/mol	29.3 °C
GTAACCGAAAGGTGTAC ((((((....))).)))	-19.5 kcal/mol	41.3 °C
GTAACCGAAAGGTTATAC ((((((....)))..)))	-13.4 kcal/mol	43.7 °C
GTAACCGAAAGGTTTAC ((((((....))).)))	-14.2 kcal/mol	43 °C
GTAACGAAAGTTAC (((((....)))))	-26.1 kcal/mol	55 °C
GTAACGCCGAAAGGCTAC (((..(((....))))))	-6.97 kcal/mol	27.1 °C
GTAACGGGAAACTGTTGC (.(((.(....).))).)	-22.8 kcal/mol	32.9 °C
GTAACTGGAAACGGTTAC (((((.(....).)))))	-32.6 kcal/mol	44.1 °C
GTAAGAGAAATCTTAC ((((((....))))))	-22 kcal/mol	38.6 °C
GTAAGCCGAAAGGCTAC (((.(((....))))))	-11.5 kcal/mol	47.3 °C
GTAAGCGAAAGCTGATAC ((((((....)))..)))	-12.2 kcal/mol	29.8 °C
GTAAGCGGAAACGCTCAC ((.((((....)))).))	-13.4 kcal/mol	37.7 °C
GTAAGCTCGAAAGAGTAC (((..(((....))))))	-12.2 kcal/mol	27 °C
GTAAGGTCGAAAGACTAC (((..(((....))))))	-13.1 kcal/mol	29.1 °C
GTAAGTCGAAAGACTAC (((.(((....))))))	-16.9 kcal/mol	39.5 °C
GTAAGTGCGAAAGCATAC (((..(((....))))))	-11.2 kcal/mol	27.2 °C

Sequence	folding enthalpy [1]	Tm [2]
GTAAGTGGAAACGCTTAC (((((.(....).)))))	-27.6 kcal/mol	45.4 °C
GTAAGTGGAAACGTTTAC ((((..(....)..))))	-10.7 kcal/mol	27.5 °C
GTAATACGAAAGTAATAC (((.(((....))).)))	-20.2 kcal/mol	34 °C
GTAATACGAAAGTATAC (((.(((....))))))	-16 kcal/mol	34.5 °C
GTAATCCGAAAGGAGTAC (((.(((....))).)))	-28.5 kcal/mol	49.9 °C
GTAATCGAAAGATGTAC ((((((....))).)))	-16.9 kcal/mol	30.8 °C
GTAATCGCGAAAGCGTAC (((..(((....))))))	-6.16 kcal/mol	26.7 °C
GTAATGAAAATTAC (((((....)))))	-15.6 kcal/mol	34.1 °C
GTAATGGGAAACTATTAC (((((.(....).)))))	-28.6 kcal/mol	34.5 °C
GTAATTCCGAAAGGATAC (((..(((....))))))	-10.6 kcal/mol	28.2 °C
GTAATTCGAAAGAACTAC (((.(((....))).)))	-14.6 kcal/mol	30 °C
GTAATTCGAAAGAAGTAC (((.(((....))).)))	-25 kcal/mol	42.3 °C
GTACAACGAAAGTTATAC (((.(((....))).)))	-19.1 kcal/mol	30.4 °C
GTACAACGAAAGTTTTAC (((.(((....))).)))	-18.6 kcal/mol	36.7 °C
GTACAAGGAAACTTGTAC (((((((....)))))))	-38.9 kcal/mol	53.2 °C
GTACACGAAAGTGCGTAC ((((((....)))..)))	-10.7 kcal/mol	30.8 °C
GTACACGAAAGTGGCTAC ((((((....)))..)))	-13.9 kcal/mol	35.7 °C
GTACACGAAAGTGGTTAC ((((((....)))..)))	-10.7 kcal/mol	30.5 °C
GTACACGCGAAAGCGTAC (((..(((....))))))	-8.06 kcal/mol	35.5 °C
GTACACGGAAACGCGTAC ((((.((....)).))))	-40.1 kcal/mol	48.3 °C
GTACAGCGAAAGCTCTAC (((.(((....))).)))	-17.3 kcal/mol	29.5 °C
GTACAGCGAAAGCTTTAC (((.(((....))).)))	-24.7 kcal/mol	39.6 °C
